NPY-Y1 antag = antagonists of human neuropeptide Y receptor Y1; P25929; HEK293-CNG Y1 cells, membrane potential fluorescence; NPY at EC95, then isoproterenol; inhibition, % at 3.6 µM; 200,000 compounds, 1% hits;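 active = inhibition above the campaign mean inhibition of all tested compounds plus 3 SD, cut at about 20% in these data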;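 also: 0% = DMSO wells given NPY plus isoproterenol and 100% = isoproterenol alone without NPY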
Target sequence (P25929 whole entry, looked up): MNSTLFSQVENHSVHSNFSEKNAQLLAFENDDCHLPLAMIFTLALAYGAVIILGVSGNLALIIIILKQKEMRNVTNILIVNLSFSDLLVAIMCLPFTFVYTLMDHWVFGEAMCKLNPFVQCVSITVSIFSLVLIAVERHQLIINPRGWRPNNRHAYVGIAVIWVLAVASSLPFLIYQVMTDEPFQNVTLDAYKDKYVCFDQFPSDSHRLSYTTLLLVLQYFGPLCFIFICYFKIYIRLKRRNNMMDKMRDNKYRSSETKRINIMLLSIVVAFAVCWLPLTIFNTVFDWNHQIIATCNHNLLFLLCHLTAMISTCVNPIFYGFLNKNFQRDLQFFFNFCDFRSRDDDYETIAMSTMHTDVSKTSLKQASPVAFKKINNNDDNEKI
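Test system: HEK293 cells co-expressing NPY Y1 receptor and cyclic-nucleotide gated channel; Also added: NPY (25 nM), isoproterenol (1 µM), Ro 20-1724 (25 µM); Compound dosing: one concentration, 3.6 µM, in 0.4% DMSO; Timing: dye 3 h, compound 60 min room temperature, stimulation 45 min; Technique: Membrane-potential fluorescent dye readout.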
bCat nuc transl = modulators of beta-catenin nuclear translocation | nuclear translocation activity, % at 5 µM | HeLa beta-catenin nuclear translocation, immunofluorescence imaging | 190,000 compounds, 0.3% hits;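 active = nuclear translocation activity above 50% at 5 µM, with a well cell count of 50 or more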;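 also: per-cell ratio of nuclear to cytoplasmic median beta-catenin stain intensity; plate controls were DMSO negative control for no effect and GSK-3 inhibitor IX positive control for full effect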
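System: Human HeLa cells, endogenous beta-catenin | Compound dosing: 5 µM primary, 0.02–20 µM confirmation | Timing: 24 h compound exposure at 37°C, 5% CO2 | Measured by: Fluorescence imaging of beta-catenin antibody stain plus DAPI | Read-out basis: % activation of per-cell nuclear versus cytoplasmic median beta-catenin signal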
NPY-Y1 PAM-ag = potentiators or agonists of human neuropeptide Y receptor Y1; P25929; NPY-Y1 expressing cells, potentiator/agonist activation; activation, % at 3.6 µM; 220,000 compounds, 0.37% hits; AID 1304; in the data active = activation above about 33%, passing the limit was not always enough;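 also: cells stimulated with NPY at EC10 then isoproterenol at EC100; 0% = low agonist plus stimulus and 100% = saturating agonist plus stimulus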
NPY-Y2 PAM-ag = potentiates or activates human NPY-Y2 receptor | activation, % at 3.6 µM | P49146 | 220,000 compounds, 0.45% hits | cells expressing NPY-Y2, potentiator/agonist read-out; in the data active = activation above about 27%;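 also: cells stimulated with NPY near EC25 plus isoproterenol at EC100; 0% = vehicle plus submaximal agonist and 100% = vehicle plus saturating agonist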
MT stabilize HCS = stabilizes microtubules in HeLa cells. HeLa tubulin immunostaining HCS, 24 h; share of cells brighter than vehicle mean+2SD. 200,000 compounds, 0.83% hits. % tubulin-high responders, % at 10 µM. AID 2205;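 active = plate Z-score above 3 for both tubulin-high and condensed-nucleus cell shares, with cell loss under 80%, at 10 µM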;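 also: anti alpha tubulin signal scored within the nucleus-defined area of each cell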
NPY Y2 blocker = blocks the human neuropeptide Y Y2 receptor | NPY-Y2 expressing cells, antagonist mode | P49146 | 140,000 compounds, 0.99% hits | inhibition, % at 2.7 µM; in the data active = inhibition above about 17%;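 also: 0% = vehicle with agonist challenge and 100% = reference antagonist with challenge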
Numbers without * were called inactive; · = no result shown. This is a sample that favours compounds with a hit; in the whole collection about 2.6% have one here.

SMILES | NPY-Y1 antag | bCat nuc transl | NPY-Y1 PAM-ag | NPY-Y2 PAM-ag | MT stabilize HCS | NPY Y2 blocker
O=c1cc(CSc2nnc(-c3ccco3)o2)c2ccccc2[nH]1 | -5 | -1 | 5 | 2 | 1 | -1
CCN(CCN(C)C)C(=O)c1ccc2c(c1NCCO)C(=O)c1ccccc1C2=O | -11 | · | 47* | 40* | 4 | ·
Cc1ccnc(NC(c2ccncc2)c2c(C)[nH]c3ccccc23)c1 (centres undefined) | 5 | 0 | -2 | -6 | 3 | 3
Clc1ccc(NC2=NCCCCC2)cc1 | 46* | 5 | 7 | 10 | 5 | 1
CCNCc1ccc(OCc2ccccc2F)c(OC)c1 | 3 | -5 | -17 | -3 | 6 | ·
Cc1ccccc1Nc1c(-c2cccnc2)nc2ccc(Br)cn12 | -12 | · | 79* | 74* | 2 | ·
CC1=C(C(=O)OCC2CCCO2)C(c2coc3ccccc3c2=O)C2=C(CCCC2=O)N1 (centres undefined) | -1 | -1 | -12 | 1 | 2 | ·
CCOc1c(OC)cccc1C1CC(=O)Nc2cc3c(cc21)OCCO3 (centres undefined) | 6 | 7 | 0 | 12 | 22* | 5
COc1ccccc1-c1cn(S(=O)(=O)c2ccc(F)cc2)nc1N | -7 | 1 | 30 | 6 | 2 | 1
CCC(CO)NCc1ccccc1OC(C)C (centres undefined) | 3 | 0 | -5 | -4 | 1 | ·
COc1ccccc1C1=NOC(COc2ccc3c(C)cc(=O)oc3c2)C1 (centres undefined) | · | 96* | -38 | -32 | · | ·
COc1cc(C2Nc3cccc4cccc(c34)N2)cc(OC)c1OC(C)=O | 4 | -1 | 13 | 4 | 16* | 10
COc1ccc(C2C(C#N)=C(N)OC3=C2C(=O)CC(C)(C)C3)cc1OC (centres undefined) | 12 | -2 | 0 | -1 | 1 | ·
CCC(CC)NC(=O)c1oc2ccccc2c1COc1ccccc1 | 32* | 2 | -7 | 1 | 8 | 26*
CC1=NN(S(=O)(=O)c2ccc(C)cc2)C(=O)c2ccccc2O1 | · | -1 | 15 | 14 | · | ·
CCOC(=O)c1c(NC(=O)CSc2nnc(C)s2)sc2c1CCCCC2 | 39* | -1 | -22 | -16 | 2 | 20*
CCCNC(=S)N1CCC(NC(=O)C2CCCCC2)CC1 | -3 | 1 | 4 | 5 | 2 | 0
O=C(CC1C(=O)N(c2ccc(Cl)cc2)C(=S)N1CCc1ccncc1)Nc1ccc(F)cc1 (centres undefined) | -8 | -2 | 61* | 52* | 2 | -3
O=C(N/N=C/c1ccc([N+](=O)[O-])o1)c1cc(-c2ccc(-c3ccccc3)cc2)nc2ccccc12 | -2 | 46 | 7 | -31 | 12* | ·
CCC(O)CNc1nc(-n2nc(C)cc2C)nc2sc3c(c12)CCCC3 (centres undefined) | · | 0 | · | · | · | ·
O=C(CSc1nnc(-c2cccnc2)n1-c1ccc(SC(F)F)cc1)N1CCCc2ccccc21 | 3 | 1 | 6 | 9 | 1 | 19*
O=C(CC(c1ccccc1)c1ccccc1)Nc1ccc(Cl)cn1 | 8 | -4 | -2 | -26 | 53* | 16
Clc1ccc(CN2C3=NCCN3c3ccccc32)cc1Cl | 39* | 2 | -11 | -3 | 3 | 18*
CSc1ccc(/C=N/NC(=O)c2ccc(C)c(C)c2)cc1 | 8 | 1 | -37 | -4 | 24* | 4
Cc1nn(-c2ccccc2)c2[nH]c(=O)c(CNc3ccc(N4CCOCC4)cc3)cc12 | -7 | 1 | 11 | 12 | 52* | -2
SMILES | NPY-Y1 antag | bCat nuc transl | NPY-Y1 PAM-ag | NPY-Y2 PAM-ag | MT stabilize HCS | NPY Y2 blocker
O=C(N/N=C/c1ccc(Cl)cc1)c1sccc1OCc1ccc(F)cc1 | 109* | 0 | -227 | -153 | 19* | 113*
Cc1ccc(NC(=S)NNC(=S)Nc2cccc(C(F)(F)F)c2)cc1 | · | -1 | 44 | 37 | · | ·
Cc1ccn2c(Nc3ccccc3C)c(-c3ccccn3)nc2c1 | -3 | · | 41* | 30* | 3 | ·
CCn1c(/C=C/c2ccccc2)nc2ccccc21 | 12 | 1 | -25 | -14 | 3 | 9
Cc1ccc(/C(=N/Nc2nc3ccccc3s2)C2=C(O)c3ccccc3C2=O)cc1 | 20* | -3 | -3 | -9 | 2 | ·
CCOC(=O)c1c(-c2ccccc2)csc1NC(=O)CSc1nnc(C)s1 | 9 | 4 | -25 | -15 | 2 | 12
CCn1cc(C(=O)NC(C)C23CC4CC(CC(C4)C2)C3)cn1 (centres undefined) | 4 | 1 | 12 | 1 | 2 | 3
Cc1ccc(-n2ncc3c(NCc4ccco4)ncnc32)cc1C | 1 | 0 | 14 | 4 | 9.4* | ·
CC1(C)CC1C(=O)Nc1ccc([N+](=O)[O-])cc1Br (centres undefined) | 4 | -2 | -14 | -16 | 5 | 4
NNC(=O)[C@@H]1C[C@@H]1c1ccccc1 | 1 | 0 | -21 | 2 | 5 | 3
O=C(CNc1cccc2ccccc12)N/N=C/c1ccc[nH]1 | · | 0 | 25 | -1 | · | ·
O=C1c2ccccc2C(=O)c2c(Nc3ccc(CCO)cc3)ccc(O)c21 | · | -1 | 121* | 117* | · | ·
Cc1cc(C)c(S(=O)(=O)Nc2ccc3c(c2)CCC3)c(C)c1 | 11 | 16 | 6 | -17 | 14* | 5
Cn1c(=O)c([N+](=O)[O-])c(-n2cnc3ccccc32)c2ccccc21 | · | 0 | 17 | 17 | · | ·
COc1ccc(Nc2nc3cc(C)ccc3cc2C#N)c(OC)c1 | -3 | 23 | 14 | 6 | 21* | ·
CC(C)(C)NC(=O)CN(C(=O)CN1C(=O)C(=O)c2ccccc21)C(C)(C)C | 2 | 1 | 3 | -9 | 2 | ·
Cc1cc(OC(=O)c2c(F)cc(F)cc2F)nc(C)n1 | 0 | 2 | -9 | -10 | 10 | ·
COc1ccc(C2c3c(-c4ccccc4O)n[nH]c3C(=O)N2Cc2ccco2)cc1 (centres undefined) | · | 0 | 8 | -7 | · | ·
COc1ccccc1-c1nn2c(C(F)(F)F)nnc2s1 | 0 | -3 | 21 | 13 | 14* | 5
COc1ccc(S(=O)(=O)Nc2cc([N+](=O)[O-])ccc2OC)cc1 | 3 | 7 | 1 | 12 | 28* | 2
CCC(C)(C)n1nnnc1C(c1ccc(N(C)C)cc1)N1CCN(C2CCCCC2)CC1 (centres undefined) | 1 | 0 | -6 | -3 | 2 | 2
O=C(O)C(=O)/C(=C\c1ccccc1)c1ccc2ccccc2n1 | -8 | · | 26 | 9 | 3 | 5
CCOC(=O)Cc1c(C)nc2c(-c3ccccc3)c(C)[nH]n2c1=O | 2 | · | 9 | -9 | 3 | 0

Bioassay records (PubChem)
